Values joined by “and” are separate entries in the source; they are usually repeats but may differ in a detail not shown here. Equal values may be shown once. Read-outs that look alike come from different tables or passages of the source.
Experiments:
[1] = assay type: in vivo, human (healthy men); conditions: human
[2] = Rat plasma PK and plasma metabolite profile after oral [14C]-levomilnacipran; assay type: in vivo, Sprague Dawley rats
Method in brief: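 Male Sprague Dawley rats were gavaged with 50 mg/kg [14C]-test compound. Aortic blood was drawn under isoflurane into lithium heparin, three rats per time, from 0.25 to 72 h (second study: 1–10 h). Plasma radioactivity was counted by liquid scintillation. Parent and N-desethyl metabolite were measured by LC–MS/MS (1–500 ng/mL), and conjugates after β-glucuronidase/sulfatase deconjugation. Cmax and AUC came from non-compartmental analysis.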

[3] = Rat mass balance and urine metabolite profile; assay type: in vivo, Sprague Dawley rats; conditions: rat (Sprague Dawley), 50 mg/kg, urine 0–24 hours
Method in brief: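 Sprague Dawley rats received 50 mg/kg [14C]-test compound by gavage in ultrapure water. Urine, feces and cage wash were collected from 3 males and 3 females pre-dose and at 0–8, 8–24, 24–48 and 48–72 h. A second study collected urine from 3 males to 24 h. Radioactivity was counted by liquid scintillation as % of dose. Urinary analytes were measured by LC–MS/MS (50–24,750 ng/mL), with and without deconjugation (15 h, 37°C).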

[4] = Monkey mass balance and urine metabolite profile; assay type: in vivo, Macaca fascicularis monkeys; conditions: 30 mg/kg, urine 0–24 hours
[5] = Human mass balance and urine metabolite profile; assay type: in vivo, human (healthy men); conditions: 60 mg, urine 0–120 hours
Method in brief: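 Open-label single-centre study in healthy young men. Each took one oral 5 mL solution of 60 mg [14C]-test compound (3.7 MBq), about 30 min after starting breakfast. Urine was collected in intervals to 120 h and feces in 24-h intervals to 120 h. Radioactivity was read by liquid scintillation and reported as % of dose. Urinary analytes were measured by LC–MS/MS (1–5,000 ng/mL) before and after β-glucuronidase/sulfatase deconjugation (15 h, 37°C).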

[6] = system: plasma proteins; conditions: cited from earlier work
[7] = cited from earlier work; for half-life (T1/2): humans
[8] = Sprague Dawley, rat, plasma, po, 50 mg/kg

## CCN(CC)C(=O)[C@@]1(c2ccccc2)C[C@H]1CN [Levomilnacipran, levomilnacipran]
[1]; 60 mg oral
  Contribution to total radioactivity plasma exposure (area under the curve): 45.1%
[1]; from average peak plasma concentrations
  Contribution to total plasma radioactivity at peak plasma levels: 61.0%
[1]; within 12 hours of dosing
  Share of total plasma radioactivity: 52.9%
[1]; male, plasma, po, 60 mg
  AUC(0-inf): 2090 ng·h/mL
  AUC(0-t): 2060 ng·h/mL
  Cmax: 179 ng/mL
  Tmax: 2.75 h
  half-life: 624 min
[2]; [8]
  AUC(0-inf): 16600 ng·h/mL
  AUC(0-t): 16600 ng·h/mL
  Cmax: 8060 ng/mL
  Tmax: 30 min
[2]; male rats, 50 mg/kg oral
  Share of circulating total radioactivity: about 60%
[3]
  Mean urinary excretion of compound: 40.2 % of administered dose
[4]
  Mean urinary excretion of compound: 35.5 % of administered dose
[5]
  Mean urinary excretion of compound: 58.4 % of administered dose
[5]; listed as levomilnacipran
  Mean urinary excretion of compound: 58.4 % of administered dose and 58 % of administered dose

## CN(C)CC(c1ccc(O)cc1)C1(O)CCCCC1 (stereo not drawn) [desvenlafaxine]
[6]
  plasma protein binding: 30%
[7]
  Urinary excretion as unchanged (parent) drug: 45%
  half-life (T1/2): 11 h

## CNCC[C@H](Oc1cccc2ccccc12)c1cccs1 [duloxetine]
[6]
  plasma protein binding: greater than 90%
[7]
  Urinary excretion as unchanged (parent) drug: less than 1%
  half-life (T1/2): 12 h

## CCN(CC)C(=O)C1(c2ccccc2)CC1CN (stereo not drawn) [milnacipran]
[6]
  plasma protein binding: 13%
[7]
  half-life (T1/2): 8 h

## COc1ccc(C(CN(C)C)C2(O)CCCCC2)cc1 (stereo not drawn) [venlafaxine]
[6]
  plasma protein binding: 27%
[7]
  half-life (T1/2): 5 h
